In all, about 330,000 compounds went through this assay and about 780 (0.24%) were called active. The list comes from a sample in which actives are over-represented; it also holds similar structures and randomly drawn compounds. Unmarked numbers belong to inactive results.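 Rule for the calls: active = activation factor of at least 2 at 20 µM; inactive = the rest.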

The test system of the test is intestinal alkaline phosphatase [Mus musculus]. The experiment in a line: mouse intestinal phosphatase enzyme activation – biochemical, luminescence, uHTS, primary screen (AID 2805). To be noted: muIAP, CDP-Star luminescence, 30 min; at 10 µM; hits give high values; 1 = vehicle-only enzyme signal, 0 = enzyme-free wells. In a few lines: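 Assay system: mouse IAP enzyme; Reagent: CDP-Star chemiluminescent phosphatase substrate; Compound: DMSO-dissolved test compounds; Incubation: 30 min, room temperature; Technique: luminescence from enzymatic CDP-Star hydrolysis; Controls: DMSO-only wells and no-enzyme negative control.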
On to `O=P(O)(CN1CCCCCC1)C1Cc2ccccc2C1`, for which the activation factor was 1.05. Regarding `Cc1cccc(NC(=O)Nc2cccc(Oc3c(F)c(F)c(F)c(F)c3F)c2)c1`, the activation factor is 3.37 (active). Turning to `CCc1cc2c(=O)n(-c3ccccc3)c(SCC(=O)O)nc2s1`, the activation factor was 1.03. As to `Cc1c(Cl)cccc1NC(=O)Nc1ccc(C(=O)N2CCCC2)cc1`, the activation factor was 2 (active). With `c1ccc(-c2cc3c(NCC4COc5ccccc5O4)ncnc3s2)cc1` (configuration not stated), the activation factor is 2.05 (active). Consider `C/C(CC(=O)Nc1cccc(F)c1)=N\NC(=O)C(=O)NC1CCCCC1`, for which the activation factor was 0.807. For the compound `Cc1ccc(NC(=S)NCc2ccccc2Cl)c(C)c1`, the activation factor is 1.27. With `COc1ccc(Cl)cc1NC(=O)NCC1CCN(Cc2ccccc2F)CC1`, the activation factor was 1.56. On to `Cc1c(C(C)(C)O)[nH]c2ccc(C#N)cc12`, for which the activation factor is 1.11.

For the compound `Cc1cc(NC(=O)CCC(=O)N(CC(=O)NCC2CCCO2)c2ccccc2C)no1` (configuration not stated), the activation factor is 0.924. In the case of `CN(c1cccc(NC(=O)Nc2ccc(Cl)cc2)c1)S(C)(=O)=O`, the activation factor is 2.3 (active). To `O=C1CCC(C(=O)N2CCC(O)(c3ccccc3)CC2)CN1CCc1ccccc1` (configuration not stated) belongs 0.942; to `COc1ccc(OC)c(NC(=O)c2ccc3c(c2)CCN3S(C)(=O)=O)c1`, 0.846; to `C/C(=N\Nc1nc2ccccc2[nH]1)c1cccs1`, 1.07. For `CCOc1ccc(C(CC(=O)O)NC(=O)Cc2ccccc2)cc1OC` (configuration not stated), the activation factor was 0.993.

Turning to `O=C(C1=C[C@H](c2ccc(C(F)(F)F)cc2)C[C@H](OCc2ccc(CO)cc2)O1)N1CCN(Cc2ccccc2)CC1`, the activation factor was 1.05. To `CN(c1cccc(NC(=O)c2ccc(CN3CCc4ccccc4C3)cc2)c1)S(C)(=O)=O` belongs 1.06; to `CC1(C)CC(=O)c2sc(N)nc2C1`, 0.979; to `Cc1cccc(NC(=S)Nc2ccc(Cl)c(Cl)c2)c1`, 1.16. As to `COc1ccc(NC(=O)N(C)C[C@H]2Oc3ccc(NC(=O)C4CC4)cc3C(=O)N([C@H](C)CO)C[C@@H]2C)cc1`, the activation factor was 1.05. For the compound `Cc1cc(Nc2ccc(Br)cc2F)n2ncnc2n1`, the activation factor is 0.862. Regarding `O=C(c1ccc(O)cc1)c1ccc(C(=O)O)c(C(=O)O)c1`, the activation factor is 1.01. Consider `CN1CCN(C(CNS(=O)(=O)c2cccs2)c2cccnc2)CC1` (configuration not stated), for which the activation factor was 0.991.

Consider `CCN(CC)Cc1nc2sc(C)c(C)c2c(=O)[nH]1`, for which the activation factor was 0.952. To `C=CCCC(=O)Nc1nc(C)c(-c2csc(Nc3ccc(Cl)cc3)n2)s1` belongs 0.878; to `Cc1cc(C)cc(NC(=O)NC2CCCCCCC2)c1`, 4.34 (active); to `COc1cccc2c(C)c(C(=O)O)[nH]c12`, 0.981.

For `COc1cc(NC(=S)NCCSc2ccc(C)cc2)cc(OC)c1`, the activation factor was 2.86 (active).

Take `CCN(CC)N=Nc1cccc(NC(C)=O)c1`: the activation factor was 0.943. With `COc1ccc(NC(=O)NC2CC3CCCC(C2)N3Cc2ccccc2)cc1` (configuration not stated), the activation factor was 3.11 (active). With `C#CCOCCOCCOCCNc1nc(N2CCN(C(=O)CCCCCCCCCCNC(=O)[C@H](CCCCN)n3cc(C)nn3)CC2)nc(N2CCN(C(=O)CCCCCCCCCCNC(=O)[C@H](CO)n3cc(CCCSC)nn3)CC2)n1`, the activation factor is 1.29.

As for `Cc1cccc(NC(=S)NCCN(C2CCCCC2)C2CCCC2)c1`, the activation factor was 2.13 (active). For `CCN(C(=O)Cc1nc(N)n[nH]1)C1(C(=O)Nc2ccccc2)CCCCC1`, the activation factor is 1. Take `CS/C(=C\C(=O)c1ccco1)Nc1ccccc1Cl`: the activation factor was 0.883. Take `COCCNC(=O)c1ccc(S(=O)(=O)c2ccc(Cl)cc2)c(NC(C)=O)c1`: the activation factor is 0.896.

Regarding `S=C(NCc1ccco1)NCc1ccccc1Cl`, the activation factor is 1.01. In the case of `O=c1[nH]c(CN2CCOCC2)nc2scc(-c3ccccc3)c12`, the activation factor was 1.04. For `CN(CCc1ccccn1)C(=O)c1ccc(OC2CCN(CCc3ccccc3)CC2)cc1`, the activation factor is 1.07. `O=C(CN1CCC(NC(=O)Nc2ccccc2)CC1)Nc1cccc([N+](=O)[O-])c1`: the activation factor was 1.02. The result for `Cc1ccc(NC(=S)Nc2ccc(F)cc2)cc1` reads 1.03; that for `CN(c1ccccc1)S(=O)(=O)c1cccc(NC(=O)Cc2ccc(Cl)cc2)c1`, 1.55. As for `O=C(OCC1O[C@@H](OC(=O)c2cc(O)c(O)c(O)c2)[C@@H](OC(=O)c2cc(O)c(O)c(O)c2)[C@@H](OC(=O)c2cc(O)c(O)c(O)c2)[C@@H]1OC(=O)c1cc(O)c(O)c(O)c1)c1cc(O)c(O)c(O)c1` (some centres not stated), the activation factor was 0.831. To `COCCNC(=O)CCCN1C(=O)c2ccccc2Sc2ncccc21` belongs 1.03; to `CCCCCCC12CCC(C(=O)O)(CC1)CC2`, 1.01. As to `COc1ccc(NC(=O)c2cn(-c3ccccc3)nc2SC)cc1`, the activation factor was 3.32 (active). On to `COc1ccc(-c2nn(-c3ccccc3)cc2C(=O)Nc2nccs2)cc1OC`, for which the activation factor was 1. With `CC(Sc1nnc(-c2ccccc2F)n1C1CC1)C(N)=O` (configuration not stated), the activation factor is 1. Turning to `COc1ccc(C(C(=O)NC2CCCC2)N(CCCO)C(=O)Cn2nnc(-c3ccc(C)o3)n2)cc1` (configuration not stated), the activation factor is 1.05. Take `COc1cc(NC(=O)C2=CC(c3ccc(C)cc3)=NS(=O)(=O)N2C)cc(OC)c1OC`: the activation factor was 0.84. Take `N#Cc1cnn2cc(CCN3CCOCC3)c(-c3ccc(F)cc3)nc12`: the activation factor was 0.899.

`S=c1nccc(-c2cc(Cl)sc2Cl)[nH]1`: the activation factor was 1.08.

Consider `S=C(NCCc1ccccc1)NCc1ccccc1Cl`, for which the activation factor is 2.23 (active).

For `O=C1C2CCCN2C(=O)N1CCCCN1CCN(c2cccc(C(F)(F)F)c2)CC1` (configuration not stated), the activation factor is 0.942.

Regarding `CC(C)CNC(=S)Nc1ccc(F)cc1`, the activation factor was 1.15. For `CSCC(=O)N1CCCC(C(=O)c2cc(F)ccc2F)C1` (configuration not stated), the activation factor was 0.984. To `CCN(CC)c1nc(-c2ccccc2)cc(C(F)(F)F)c1C#N` belongs 0.949; to `C#CCOCCOCCOCCNc1nc(N2CCN(C(=O)Cn3cc(CCCCN)nn3)CC2)nc(N2CCN(C(=O)[C@H](CCCCN)n3cc(CCC(=O)O)nn3)CC2)n1`, 0.948. Consider `CN(CC(=O)N1CCN(c2ccccc2)CC1)S(=O)(=O)c1cccs1`, for which the activation factor is 0.929. Regarding `CCc1ccccc1N1CN(Cc2ccco2)CNC1=S`, the activation factor was 0.992.

With `Cc1ccc(NC(=O)Nc2ccccc2)c(Br)c1`, the activation factor was 1.26.

In the case of `Cc1cc(C)cc(NC(=S)NCCc2c[nH]c3ccccc23)c1`, the activation factor is 1.3.

Turning to `CCNS(=O)(=O)c1ccc(NC(=O)Nc2cccc(C(F)(F)F)c2)cc1`, the activation factor was 2.22 (active). As for `Cc1ccc(C(=O)N/C(=C\c2cn(C)c3ccccc23)C(=O)N2CCN(C)CC2)cc1`, the activation factor is 0.969. In the case of `Fc1ccccc1COc1ccccc1CNCc1ccncc1`, the activation factor is 0.935. Turning to `S=C(NCc1ccc(Cl)cc1)NC12CC3CC(CC(C3)C1)C2`, the activation factor is 3.89 (active). As for `CCC1CCCCN1C(=S)Nc1ccc(SC(F)F)cc1` (configuration not stated), the activation factor was 0.894. Regarding `CCn1nnc2cc(C(=O)Nc3ccc(C(=O)OC(C)C)cc3)ccc21`, the activation factor is 0.97.

Turning to `O=C(NCCN1CCOCC1)Nc1cccc(Cl)c1`, the activation factor was 0.941. `Cc1cccc(C)c1NC(=O)C1(N(C(=O)c2ccccn2)c2ccc(O)cc2)CCCCC1`: the activation factor was 1.01. The result for `S=C(NNC(=S)NC1CC2CCC1C2)NC1CC2C=CC1C2` (configuration not stated) reads 0.928. With `COc1cccc(-c2cccc(NC(=O)C3CCN(C4CCC4)CC3)c2)c1`, the activation factor is 1.01.

Consider `CCN(C[C@H]1N[C@@](CC)(C(=O)OC)[C@H]2C(=O)N(Cc3ccccc3)C(=O)[C@@H]12)S(=O)(=O)c1ccc(C(F)(F)F)cc1`, for which the activation factor was 1.06.

As for `Cc1ccc(NC(=O)Nc2cc(-c3ccccc3)nn2C)cc1Cl`, the activation factor is 1.48. On to `COc1cc(CN2CCN(Cc3ccc(C)cc3)CC2)c([N+](=O)[O-])cc1OC`, for which the activation factor was 0.893. Regarding `CC(NC(=O)Nc1cccc([N+](=O)[O-])c1)c1ccc2c(c1)OCO2` (configuration not stated), the activation factor is 0.95. With `COCc1cc(=O)n2[nH]c(C)c(-c3ccccc3)c2n1`, the activation factor was 1.04. On to `Cc1c(Cl)cccc1NC(=S)NCc1ccc2c(c1)OCO2`, for which the activation factor is 1.41. As to `O=C(CCc1ccc(S(=O)(=O)NC2CCCCC2)cc1)NCc1ccccc1`, the activation factor was 1.18. The result for `CC(=O)Nc1cccc(C(=O)OCN2C(=O)c3ccccc3C2=O)c1` reads 0.892; that for `COc1ccc(CN2CCC(n3nccc3NC(=O)CCCc3ccccc3)CC2)cc1C`, 2.47 (active); that for `CCc1cccc(CC)c1NC(=S)NCc1ccc2[nH]c(C)cc2c1`, 1.06.

As for `COC(=O)c1scc(S(=O)(=O)C(C)(C)C)c1-n1cccc1`, the activation factor is 0.97. To `Cc1cccc(NC(=S)NCc2ccc3[nH]c4c(c3c2)CCCC4)c1` belongs 2.55 (active). Turning to `S=C(NC1CCCCC1)NN1CCOCC1`, the activation factor was 0.975. The result for `CC(C)c1ccc(NC(=O)NC2CCCCC2)cc1` reads 1.77. With `O=C(Nc1cccc(-c2cccc(Cl)c2)c1)C1CCN(C2CCC2)CC1`, the activation factor was 6.17 (active). Take `C#CCOCCOCCOCCNc1nc(N2CCN(C(=O)[C@H](C(C)C)n3cc(CCO)nn3)CC2)nc(N2CCN(C(=O)[C@H]([C@@H](C)CC)n3cc(CCCN=C(N)N)nn3)CC2)n1`: the activation factor is 1. To `Nc1nnc(SCC(=O)NC2CCCc3ccccc32)s1` (configuration not stated) belongs 1. The result for `CC(=O)N1CCN(CC(=O)Nc2ccc(C)c(F)c2)CC1` reads 1.06; that for `CCn1cc(CN2CCC(n3nccc3NC(=O)CCCc3ccccc3)CC2)c(C)n1`, 1.22; that for `Fc1ccccc1CNC(=S)Nc1ccc(Cl)cc1`, 2.42 (active). As for `Cc1cc(NC(=O)Nc2ccc(Cl)cc2)n(-c2ccccc2)n1`, the activation factor was 2.3 (active). To `CC(=O)c1cc(CN2CCC(C(=O)Nc3cccc(-c4cscn4)c3)CC2)cs1` belongs 1.08; to `CCOC12CC(C)(C)CC(C)(CC3=C1C(=O)CC(C)(C)C3)C2` (configuration not stated), 1.02; to `C[N+]1(CC(O)COc2ccccc2)CCN(C(=O)c2ccc([N+](=O)[O-])cc2)CC1` (configuration not stated), 0.943.

Take `C#CCOCCOCCOCCNc1nc(N2CCN(C(=O)CCCCCCCCCCNC(=O)[C@H]([C@@H](C)CC)n3cc(CCCCN=C(N)N)nn3)CC2)nc(N2CCN(C(=O)CCCCCCCCCCNC(=O)[C@H](CO)n3cc(CCCSC)nn3)CC2)n1`: the activation factor was 12.7 (active). For the compound `CC(C(=O)O)N1C(=O)c2cccc3cccc1c23` (configuration not stated), the activation factor is 1.02.

The record behind these values is PubChem BioAssay AID2805 (Sanford-Burnham Center for Chemical Genomics, 2010).
